Results: ChEMBL document CHEMBL1142303, “Imidazo[2,1-b]thiazole system: a scaffold endowing dihydropyridines with selective cardiodepressant activity” (J Med Chem, 2008)
Active and inactive are the calls of the source. The rule behind the calls is not given here.

Key:
Heart [1] = test: Cardiovascular activity in perfused guinea pig heart assessed as change in coronary perfusion pressure at 1 uM by ECG; type: functional, Cavia porcellus
How it was run: (§1)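 Guinea-pig heart: values are % change from basal. Parameters are +(dP/dt)max, heart rate, coronary perfusion pressure, PR and QT intervals. Highest concentration tested 10 µM.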

[2] = (§2) Displacement of (+)-[5-methyl-3H][…] from L type calcium channel Cav1.2b in rabbit expressed in HEK293 cells; type: cell-based, Oryctolagus cuniculus
How it was run: (§3)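 Intact HEK-293 cells transfected with rabbit Cav1.2a (α1C-a) or Cav1.2b (α1C-b) plasmid, labelled with (+)-[5-methyl-3H]PN200-110. Nonspecific binding about 10–20% of total. IC50 is mean ± S.E.M. of three independent experiments.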

Cavia porcellus [3] = species: Cavia porcellus; test: Inotropic activity at L type calcium channel in guinea pig left atrium assessed as decrease in tension at 10 uM relative to control; type: tissue-based; design: scale not given: the % may be the effect or the level left; conditions: Cardiac atrium
Heart [4] = test: Cardiovascular activity in perfused guinea pig heart assessed as change in heart rate at 10 nM by ECG; type: functional, Cavia porcellus; how it was run: as §1
Heart [5] = test: Cardiovascular activity in perfused guinea pig heart assessed as change in maximal rate of rise in left ventricular pressure at 10 nM by ECG; type: functional, Cavia porcellus; how it was run: as §1
Cavia porcellus [6] = species: Cavia porcellus; test: Chronotropic activity at L type calcium channel in guinea pig right atrium assessed as decrease in spontaneous beating; type: tissue-based; conditions: Cardiac atrium
How it was run: (§4)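 Guinea-pig atria: left atrium driven at 1 Hz for inotropy, spontaneously beating right atrium for chronotropy. Increasing cumulative doses, readout is percent decrease. EC50 (inotropic) and EC30 (chronotropic) by Litchfield–Wilcoxon probit analysis on log concentration–response curves, n = 6–7. Not calculated when the maximum effect was below 50%.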

[7] = Displacement of (+)-[5-methyl-3H][…] from L type calcium channel in guinea pig heart ventricles; design: species or system Cavia porcellus
How it was run: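 Guinea-pig ventricular membranes incubated with 0.5 nM (+)-[5-methyl-3H]PN200-110 and test compounds at 0.1–50 µM in a competitive radioligand assay. Ki and IC50 reported as mean ± S.E.M. Student's t-test, significance P < 0.001.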

[8] = (§5) Displacement of (+)-[5-methyl-3H][…] from L type calcium channel Cav1.2a in rabbit expressed in HEK293 cells; type: cell-based, Oryctolagus cuniculus; how it was run: as §3
Heart [9] = test: Cardiovascular activity in perfused guinea pig heart assessed as change in atrioventricular conduction time at 1 uM by ECG; type: functional, Cavia porcellus
Heart [10] = test: Cardiovascular activity in perfused guinea pig heart assessed as change in ventricular repolarization time at 10 nM by ECG; type: functional, Cavia porcellus; how it was run: as §1
Cavia porcellus [11] = species: Cavia porcellus; test: Activity at L type calcium channel in K+ depolarized guinea pig longitudinal smooth muscle assessed as inhibition of calcium induced contraction at 5 nM; design: scale not given: the % may be the effect or the level left
Cavia porcellus [12] = species: Cavia porcellus; test: Chronotropic activity at L type calcium channel in guinea pig right atrium assessed as decrease in spontaneous beating at 0.1 uM relative to control; type: tissue-based; design: scale not given: the % may be the effect or the level left; conditions: Cardiac atrium
How it was run: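 Spontaneously beating guinea-pig right atrium: % decrease in rate vs control. Drugs added cumulatively at increasing concentrations, compared with control at each concentration (Student's t-test, P<0.05). Mean ± S.E.M.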

Cavia porcellus [13] = species: Cavia porcellus; test: Activity at L type calcium channel in K+ depolarized guinea pig aortic strip assessed as inhibition of calcium induced contraction at 1 uM; type: tissue-based; design: scale not given: the % may be the effect or the level left; conditions: Aorta
How it was run: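 Guinea-pig aortic strips depolarized with K+ (80 mM); % inhibition of Ca2+-induced contraction vs control. Drugs added cumulatively, compared with control at each concentration (Student's t-test, P<0.05). Mean ± S.E.M.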

[14] = Inotropic activity at L type calcium channel in guinea pig left atrium assessed as decrease in tension; type: tissue-based; conditions: Cavia porcellus, Cardiac atrium; how it was run: as §4
HEK293 [15] = test: as §2; type: cell-based; conditions: Oryctolagus cuniculus; how it was run: as §3
Cavia porcellus [16] = species: Cavia porcellus; test: Chronotropic activity at L type calcium channel in guinea pig right atrium assessed as decrease in spontaneous beating at 1 uM relative to control; type: tissue-based; design: scale not given: the % may be the effect or the level left; conditions: Cardiac atrium
HEK293 [17] = test: as §5; type: cell-based; conditions: Oryctolagus cuniculus; how it was run: as §3
Cavia porcellus [18] = species: Cavia porcellus; test: Activity at L type calcium channel in K+ depolarized guinea pig aortic strip assessed as inhibition of calcium induced contraction at 5 uM; type: tissue-based; design: scale not given: the % may be the effect or the level left; conditions: Aorta
How it was run: (§6)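 Guinea-pig aortic strips depolarized with 80 mM K+. Drugs added cumulatively. Readout is percent inhibition of calcium-induced contraction, n = 5–6. Control versus treated values tested at each concentration by Student's t-test, P < 0.05.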

Cavia porcellus [19] = species: Cavia porcellus; test: Chronotropic activity at L type calcium channel in guinea pig right atrium assessed as decrease in spontaneous beating at 5 uM relative to control; type: tissue-based; design: scale not given: the % may be the effect or the level left; conditions: Cardiac atrium
Cavia porcellus [20] = species: Cavia porcellus; test: Activity at L type calcium channel in K+ depolarized guinea pig longitudinal smooth muscle assessed as inhibition of calcium induced contraction at 0.5 uM; design: scale not given: the % may be the effect or the level left
Cavia porcellus [21] = species: Cavia porcellus; test: Inotropic activity at L type calcium channel in guinea pig left atrium assessed as decrease in tension at 100 uM relative to control; type: tissue-based; design: scale not given: the % may be the effect or the level left; conditions: Cardiac atrium
[22] = Activity at L type calcium channel in K+ depolarized guinea pig longitudinal smooth muscle assessed as inhibition of calcium induced contraction; design: species or system Cavia porcellus
Cavia porcellus [23] = species: Cavia porcellus; test: Inotropic activity at L type calcium channel in guinea pig left atrium assessed as decrease in tension at 0.5 uM relative to control; type: tissue-based; design: scale not given: the % may be the effect or the level left; conditions: Cardiac atrium
Cavia porcellus [24] = species: Cavia porcellus; test: Chronotropic activity at L type calcium channel in guinea pig right atrium assessed as decrease in spontaneous beating at 50 uM relative to control; type: tissue-based; design: scale not given: the % may be the effect or the level left; conditions: Cardiac atrium
Cavia porcellus [25] = species: Cavia porcellus; test: Activity at L type calcium channel in K+ depolarized guinea pig aortic strip assessed as inhibition of calcium induced contraction at 100 uM; type: tissue-based; design: scale not given: the % may be the effect or the level left; conditions: Aorta; how it was run: as §6
Heart [26] = test: Cardiovascular activity in perfused guinea pig heart assessed as change in coronary perfusion pressure at 10 uM by ECG; type: functional, Cavia porcellus
How it was run: (§7)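 Perfused guinea-pig heart. Percentage change from basal value at the highest concentration tested, 10 µM. Parameters: +(dP/dt)max, heart rate, coronary perfusion pressure, PR interval and QT interval from ECG.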

Cavia porcellus [27] = species: Cavia porcellus; test: Chronotropic activity at L type calcium channel in guinea pig right atrium assessed as decrease in spontaneous beating at 10 uM relative to control; type: tissue-based; design: scale not given: the % may be the effect or the level left; conditions: Cardiac atrium
Cavia porcellus [28] = species: Cavia porcellus; test: Inotropic activity at L type calcium channel in guinea pig left atrium assessed as decrease in tension at 1 uM relative to control; type: tissue-based; design: scale not given: the % may be the effect or the level left; conditions: Cardiac atrium
Heart [29] = test: Cardiovascular activity in perfused guinea pig heart assessed as change in ventricular repolarization time at 10 uM by ECG; type: functional, Cavia porcellus; how it was run: as §7
Heart [30] = test: Cardiovascular activity in perfused guinea pig heart assessed as change in maximal rate of rise in left ventricular pressure at 10 uM by ECG; type: functional, Cavia porcellus; how it was run: as §7
Heart [31] = test: Cardiovascular activity in perfused guinea pig heart assessed as change in atrioventricular conduction time at 10 uM by ECG; type: functional, Cavia porcellus; how it was run: as §7
Heart [32] = test: Cardiovascular activity in perfused guinea pig heart assessed as change in heart rate at 10 uM by ECG; type: functional, Cavia porcellus; how it was run: as §7
Cavia porcellus [33] = species: Cavia porcellus; test: Activity at L type calcium channel in K+ depolarized guinea pig longitudinal smooth muscle assessed as inhibition of calcium induced contraction at 10 uM; design: scale not given: the % may be the effect or the level left
Cavia porcellus [34] = species: Cavia porcellus; test: Activity at L type calcium channel in K+ depolarized guinea pig aortic strip assessed as inhibition of calcium induced contraction at 50 uM; type: tissue-based; design: scale not given: the % may be the effect or the level left; conditions: Aorta; how it was run: as §6
Cavia porcellus [35] = species: Cavia porcellus; test: Activity at L type calcium channel in K+ depolarized guinea pig longitudinal smooth muscle assessed as inhibition of calcium induced contraction at 5 uM; design: scale not given: the % may be the effect or the level left
Cavia porcellus [36] = species: Cavia porcellus; test: Inotropic activity at L type calcium channel in guinea pig left atrium assessed as decrease in tension at 5 uM relative to control; type: tissue-based; design: scale not given: the % may be the effect or the level left; conditions: Cardiac atrium
Cavia porcellus [37] = species: Cavia porcellus; test: Activity at L type calcium channel in K+ depolarized guinea pig aortic strip assessed as inhibition of calcium induced contraction at 10 uM; type: tissue-based; design: scale not given: the % may be the effect or the level left; conditions: Aorta; how it was run: as §6
Cavia porcellus [38] = species: Cavia porcellus; test: Activity at L type calcium channel in K+ depolarized guinea pig longitudinal smooth muscle assessed as inhibition of calcium induced contraction at 0.1 uM; design: scale not given: the % may be the effect or the level left

SMILES: COC(=O)C1=C(C)NC(C)=C(C(=O)OC)C1c1ccccc1[N+](=O)[O-] [NIFEDIPINE]
- Activity (Heart [1]): -36%
- IC50 [2]: 3.6 nM
- Activity (Cavia porcellus [3]): 97%
- Activity (Heart [4]): -60%
- Activity (Heart [5]): -96%
- EC30 (Cavia porcellus [6]): 25 nM
- Log Ki [7]: -8.83
- IC50 [8]: 45 nM
- Activity (Heart [9]): 66%
- Activity (Heart [10]): 37%
- Activity (Cavia porcellus [11]): 70%
- Activity (Cavia porcellus [12]): 85%
- Activity (Cavia porcellus [13]): 82%
- EC50 [14]: 260 nM

SMILES: COC(=O)C1=C(C)NC(C)=C(C(=O)OC)C1c1c(C(F)(F)F)nc2sccn12
- Activity (HEK293 [15]): inactive
- Activity (Cavia porcellus [3]): 90%
- EC30 (Cavia porcellus [6]): 570 nM
- Activity (Cavia porcellus [16]): 54%
- Log Ki [7]: -5.35
- Activity (HEK293 [17]): inactive
- Activity (Cavia porcellus [18]): 34%
- EC50 [14]: 71 nM

SMILES: COC(=O)C1=C(C)NC(C)=C(C(=O)OC)C1c1c(-c2cc(OC)cc(OC)c2)nc2sccn12
- IC50 [2]: 1.45 nM
- Activity (Cavia porcellus [19]): 90%
- EC30 (Cavia porcellus [6]): 860 nM
- Activity (Cavia porcellus [20]): 89%
- Log Ki [7]: -6.51
- IC50 [8]: 265 nM
- Activity (Cavia porcellus [21]): 26%
- Activity (Cavia porcellus [18]): 40%
- IC50 [22]: 55 nM

SMILES: COC(=O)C1=C(C)NC(C)=C(C(=O)OC)C1c1c(C)nc2sc(C)cn12
- Activity (Cavia porcellus [23]): 43%
- Activity (Cavia porcellus [24]): 38%
- Activity (Cavia porcellus [25]): 33%

SMILES: COC(=O)C1=C(C)NC(C)=C(C(=O)OC)C1c1c(Cl)nc2sc(C)cn12
- Activity (Heart [26]): 14%
- Activity (Cavia porcellus [27]): 22%
- Log Ki [7]: < -5
- Activity (Cavia porcellus [28]): 63%
- Activity (Heart [29]): -16%
- Activity (Heart [30]): -35%
- Activity (Heart [31]): 61%
- Activity (Heart [32]): 6%
- IC50 [22]: 2060 nM
- Activity (Cavia porcellus [33]): 93%
- EC50 [14]: 56 nM
- Activity (Cavia porcellus [34]): 19%

SMILES: COC(=O)C1=C(C)NC(C)=C(C(=O)OC)C1c1c(-c2ccccc2OC(F)(F)F)nc2sccn12
- Activity (Cavia porcellus [35]): 81%
- Activity (Cavia porcellus [27]): 47%
- Activity (Cavia porcellus [36]): 67%
- Log Ki [7]: -6.8
- Activity (Cavia porcellus [25]): 47%
- IC50 [22]: 1950 nM
- EC50 [14]: 75 nM

SMILES: COC(=O)C1=C(C)NC(C)=C(C(=O)OC)C1c1c(-c2cccc(OC)c2)nc2sccn12
- Activity (Cavia porcellus [37]): 48%
- Activity (Cavia porcellus [19]): 94%
- EC30 (Cavia porcellus [6]): 550 nM
- Activity (Cavia porcellus [21]): 90%
- Activity (Cavia porcellus [38]): 51%
- IC50 [22]: 83 nM
- EC50 [14]: 1900 nM
